PMC3004996 (Bioconjugate chemistry, 2010)
Read-outs that look alike come from different tables or passages of the source. Bridge positions count the residues as written; N and C are the ends. Ends that are not written are not given here. Peptide text beside a SMILES is read from it. * marks the point of attachment. DOTA = O=C(O)CN1CCN(CC(=O)O)CCN(CC(=O)*)CCN(CC(=O)O)CC1

Key:
[1] = In vivo metabolite analysis; parameters: species or system mouse; conditions: radio-HPLC and gamma counting
Summary of the method: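 Female athymic nude mice bearing subcutaneous shoulder U87MG xenografts (~10⁷ cells; tumors 8–10 mm) were anesthetized and given 200–400 μCi of ⁶⁴Cu-labeled test peptide by tail vein, then euthanized. Blood and tumor were suspended in ~500 μL PBS plus 500–1000 μL DMF and homogenized by mortar and pestle. Homogenates were passed through a 0.2 μm filter. Filtrates were run on reversed-phase HPLC, with 30 s fractions gamma-counted (cpm).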

[2] = tested on: U87MG cells; test: Cell binding and uptake study; format: cell-based, human; conditions: 5 × 10^5 U87MG cells, 1 μg c(RGDyK), 37 °C, 30, 60, 120 min
Summary of the method: (§1)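 Cells were suspended in integrin binding buffer (25 mM Tris pH 7.4, 150 mM NaCl, 2 mM CaCl₂, 1 mM MgCl₂, 1 mM MnCl₂, 0.1% BSA). They were incubated with the ⁶⁴Cu-labeled test peptide at 1.5 μCi/tube, with or without c(RGDyK). Cells were then washed three times with chilled PBS, pelleted and gamma-counted. Uptake is % of added radioactivity, in triplicate. U87MG were maintained in DMEM and MDA-MB-435 in L-15, each with 10% heat-inactivated FBS.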

[3] = Stability in mouse serum, radio-HPLC; format: in vitro ADME; conditions: 50% mouse serum, 37 °C
[4] = In vivo biodistribution, gamma counting of dissected tissue; conditions: nude (nu/nu), mouse, iv, 100 uCi, total radioactivity
Summary of the method: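 U87MG xenograft-bearing anesthetized nude mice received ~100 μCi (~0.5 nmol) of 64Cu/Cy5.5 dual-labelled test peptide by tail vein. They were euthanized at 1, 4 and 24 hr. Dissected tissues were weighed and gamma counted, calibrated against a pre-measured tracer aliquot, and normalized to whole body weight and residual tail activity. Values are %ID/g, mean and standard deviation of three mice.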

[5] = tested on: MDA-MB-435 cells; test: Cell binding and uptake study; format: cell-based, human; conditions: 5 × 10^5 MDA-MB-435 cells, 37 °C, 30, 60, 120 min
Summary of the method: as §1

[6] = MicroPET imaging of MDA-MB-435 xenografts; format: in vivo; conditions: female, athymic nude (nu/nu), mouse, tumor (MDA-MB-435 xenograft), iv, total radioactivity
Summary of the method: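 MDA-MB-435 cells were grown in Leibovitz L-15 with 10% FBS, and 5 × 10⁶ cells in PBS were implanted subcutaneously in the shoulder of 4-6-week female nude mice. At 8-10 mm tumor diameter, mice (n ≥ 3) received ~100 μCi (~0.5 nmol) labelled probe by tail vein. Imaging used microPET with 3 or 5 min static scans. ROI counts/g/min were converted to %ID/g assuming 1 g/mL, without attenuation correction. Blocking groups were co-injected with 330 μg unlabelled c(RGDyK).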

[7] = incubation in serum for 24 h; cited from earlier work
[8] = 1 hr after injection into mice; cited from earlier work
[9] = tested on: U87MG tumor xenografts; conditions: cited from earlier work
[10] = target: αvβ3 integrin (Homo sapiens, UniProt P05106+P06756); conditions: read-out: KD for αvβ3 integrin; cited from earlier work
[11] = target: integrin αvβ3 (Homo sapiens) (UniProt P06756); conditions: cited from earlier work
Sequence of integrin αvβ3 (Homo sapiens) (P06756 31-1048, chain 1 of 2): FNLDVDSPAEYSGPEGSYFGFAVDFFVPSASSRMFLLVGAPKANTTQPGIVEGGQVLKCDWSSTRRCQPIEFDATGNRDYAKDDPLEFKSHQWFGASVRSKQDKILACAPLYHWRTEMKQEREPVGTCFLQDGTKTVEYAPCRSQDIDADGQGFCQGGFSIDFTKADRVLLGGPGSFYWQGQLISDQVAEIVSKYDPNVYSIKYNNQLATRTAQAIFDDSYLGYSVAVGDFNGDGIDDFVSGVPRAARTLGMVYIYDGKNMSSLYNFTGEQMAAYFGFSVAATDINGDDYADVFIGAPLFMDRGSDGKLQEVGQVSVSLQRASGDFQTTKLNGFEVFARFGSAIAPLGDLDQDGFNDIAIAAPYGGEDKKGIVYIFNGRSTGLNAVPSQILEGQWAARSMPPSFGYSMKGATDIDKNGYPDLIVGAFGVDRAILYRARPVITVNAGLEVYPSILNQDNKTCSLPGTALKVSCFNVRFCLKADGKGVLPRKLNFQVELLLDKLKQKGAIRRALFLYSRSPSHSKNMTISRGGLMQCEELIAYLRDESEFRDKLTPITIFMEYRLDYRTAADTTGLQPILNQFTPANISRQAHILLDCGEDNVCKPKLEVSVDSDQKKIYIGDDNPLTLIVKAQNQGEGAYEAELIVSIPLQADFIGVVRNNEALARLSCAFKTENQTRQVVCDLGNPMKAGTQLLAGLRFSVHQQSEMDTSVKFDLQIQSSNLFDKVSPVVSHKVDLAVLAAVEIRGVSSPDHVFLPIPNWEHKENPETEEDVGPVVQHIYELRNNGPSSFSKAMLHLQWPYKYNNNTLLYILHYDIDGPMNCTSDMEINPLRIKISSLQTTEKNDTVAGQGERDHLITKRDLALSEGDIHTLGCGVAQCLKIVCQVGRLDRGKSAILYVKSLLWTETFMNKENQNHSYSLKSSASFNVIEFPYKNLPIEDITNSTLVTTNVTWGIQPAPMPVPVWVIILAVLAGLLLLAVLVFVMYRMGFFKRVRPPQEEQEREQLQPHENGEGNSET
Sequence of integrin αvβ3 (Homo sapiens) (P05106 27-788, chain 2 of 2, further chain): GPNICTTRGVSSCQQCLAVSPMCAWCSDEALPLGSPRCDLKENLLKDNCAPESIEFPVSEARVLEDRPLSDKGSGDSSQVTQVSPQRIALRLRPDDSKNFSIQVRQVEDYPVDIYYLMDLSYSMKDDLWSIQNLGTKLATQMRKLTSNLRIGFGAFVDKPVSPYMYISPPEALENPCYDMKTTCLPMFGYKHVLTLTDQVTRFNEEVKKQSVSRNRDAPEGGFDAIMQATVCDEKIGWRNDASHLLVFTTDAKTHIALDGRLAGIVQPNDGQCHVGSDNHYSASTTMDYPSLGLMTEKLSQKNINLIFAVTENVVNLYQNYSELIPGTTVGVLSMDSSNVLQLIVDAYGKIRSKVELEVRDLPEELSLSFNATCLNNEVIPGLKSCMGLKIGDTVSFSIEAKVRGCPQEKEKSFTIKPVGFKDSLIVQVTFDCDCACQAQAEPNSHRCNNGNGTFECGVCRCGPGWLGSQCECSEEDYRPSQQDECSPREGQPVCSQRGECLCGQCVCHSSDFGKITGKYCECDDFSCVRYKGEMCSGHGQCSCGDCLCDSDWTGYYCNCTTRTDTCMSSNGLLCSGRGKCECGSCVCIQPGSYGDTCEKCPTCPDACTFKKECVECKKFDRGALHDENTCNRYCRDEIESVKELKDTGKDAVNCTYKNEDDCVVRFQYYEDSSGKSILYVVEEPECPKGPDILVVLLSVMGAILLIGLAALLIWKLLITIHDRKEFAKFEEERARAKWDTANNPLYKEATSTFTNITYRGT

Sequence of αvβ3 integrin (P06756 31-889 limits assumed): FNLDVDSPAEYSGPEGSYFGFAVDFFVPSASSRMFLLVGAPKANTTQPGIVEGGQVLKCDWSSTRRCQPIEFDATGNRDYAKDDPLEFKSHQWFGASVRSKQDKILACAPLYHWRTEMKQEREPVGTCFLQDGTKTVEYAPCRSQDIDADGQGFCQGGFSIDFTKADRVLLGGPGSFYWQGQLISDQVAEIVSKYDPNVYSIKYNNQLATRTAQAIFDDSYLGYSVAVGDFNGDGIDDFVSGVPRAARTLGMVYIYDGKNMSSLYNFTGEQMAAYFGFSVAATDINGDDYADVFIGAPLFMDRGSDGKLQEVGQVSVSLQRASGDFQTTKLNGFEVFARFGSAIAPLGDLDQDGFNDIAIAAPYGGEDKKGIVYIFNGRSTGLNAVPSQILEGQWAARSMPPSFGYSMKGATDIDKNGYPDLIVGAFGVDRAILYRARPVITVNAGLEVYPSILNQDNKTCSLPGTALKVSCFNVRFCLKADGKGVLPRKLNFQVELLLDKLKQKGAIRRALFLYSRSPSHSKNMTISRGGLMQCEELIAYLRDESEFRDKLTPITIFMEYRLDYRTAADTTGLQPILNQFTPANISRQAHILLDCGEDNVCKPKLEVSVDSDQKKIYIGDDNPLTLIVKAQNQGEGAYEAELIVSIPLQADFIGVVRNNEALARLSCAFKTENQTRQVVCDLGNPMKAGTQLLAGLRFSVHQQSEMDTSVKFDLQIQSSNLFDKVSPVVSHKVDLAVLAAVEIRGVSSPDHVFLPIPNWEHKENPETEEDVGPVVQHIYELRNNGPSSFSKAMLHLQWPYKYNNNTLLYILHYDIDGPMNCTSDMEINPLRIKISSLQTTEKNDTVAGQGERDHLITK
Sequence of αvβ3 integrin (P06756 891-1048 partner limits assumed): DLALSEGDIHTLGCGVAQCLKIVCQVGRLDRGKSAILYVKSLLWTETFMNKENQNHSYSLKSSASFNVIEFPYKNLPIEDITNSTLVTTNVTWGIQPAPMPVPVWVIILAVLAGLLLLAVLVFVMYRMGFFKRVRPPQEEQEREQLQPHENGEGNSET
Sequence of αvβ3 integrin (P05106 27-788): as the sequence (P05106 27-788, chain 2 of 2, further chain) above
Sequence of echistatin (P17347 131-179): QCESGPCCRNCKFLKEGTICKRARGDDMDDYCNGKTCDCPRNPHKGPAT

CCN1C(=CC=CC=CC2=[N+](CCCCCC(=O)NCCCC[C@H](NC(=O)CN3CCN(CC(=O)O)CCN(CC(=O)O)CCN(CC(=O)O)CC3)C(=O)NCC(=O)NCC(=O)N[C@@H](Cc3ccc(O)cc3)C(=O)NCC(=O)N[C@H]3CSSC[C@@H]4NC(=O)CNC(=O)[C@H](C)NC(=O)[C@H](CC(C)C)NC(=O)[C@@H]5CSSC[C@@H](C(=O)NCC(N)=O)NC(=O)[C@H](Cc6ccccc6)NC(=O)CNC(=O)[C@H](CC(N)=O)NC(=O)[C@@H]6CCCN6C(=O)CNC(=O)[C@H](CSSC[C@H](NC(=O)[C@H](CO)NC(=O)[C@H]([C@@H](C)O)NC(=O)[C@@H]6CCCN6C(=O)[C@H](C)NC(=O)[C@H](Cc6c[nH]c7ccccc67)NC(=O)[C@H](CC(=O)O)NC(=O)CNC(=O)[C@H](CCCNC(=N)N)NC(=O)CNC(=O)[C@H](CCC(N)=O)NC(=O)[C@@H]6CCCN6C3=O)C(=O)N[C@@H](CO)C(=O)N[C@@H](CCC(N)=O)C(=O)N[C@@H](CC(=O)O)C(=O)N[C@@H](CO)C(=O)N[C@@H](CC(=O)O)C(=O)N5)NC(=O)[C@H](C(C)C)NC4=O)c3ccc4c(S(=O)(=O)[O-])cc(S(=O)(=O)O)cc4c3C2(C)C)C(C)(C)c2c1ccc1c(S(=O)(=O)O)cc(S(=O)(=O)O)cc21 (single isomer, unassigned) [^64Cu-DOTA/Cy5.5-2.5D, ^64Cu-DOTA-Lys(Cy5.5)-Gly-Gly-Tyr-2.5D, metal not drawn]
In vivo metabolic stability in tumor ([1]; U87MG tumor 1 hr post injection): significant breakdown of probe
In vivo metabolic stability in kidney ([1]; kidney 1 hr post injection): intact probe was not able to be recovered
In vivo metabolic stability in liver ([1]; liver 1 hr post injection): intact probe was not able to be recovered
Cell binding and uptake with excess c(RGDyK) [2]: blocked
Stability in mouse serum ([3]; 1 hr): minimal probe degradation
Stability in mouse serum ([3]; 24 hr): intact probe was unrecoverable
tissue uptake ([4]; kidney, Kidney uptake, for 1-4 hr post injection, approximate): ~80 %ID/g
tissue uptake ([4]; liver, Liver uptake, at 1-24 hr post injection): 4 to 7 %ID/g
tissue uptake ([4]; liver, Liver uptake, at 1 and 4 hr post injection): 4 to 7 %ID/g
Cell binding and uptake with excess c(RGDyK) ([5]; 1 μg c(RGDyK)): blocked
Cell binding and uptake, versus U87MG cells ([5]; 1.5 μCi/tube, IBB, gamma counter, triplicate): lower levels of probe uptake
tissue uptake at 1 h ([6]; 100 uCi): 1.33 ± 0.02 %ID/g
tissue uptake at 24 h ([6]; 100 uCi): 1.01 ± 0.1 %ID/g
tissue uptake at 1 h [6]: 0.82 ± 0.05 %ID/g
tissue uptake at 24 h [6]: 0.6 ± 0.09 %ID/g

CC(C)C[C@@H]1NC(=O)[C@@H]2CSSC[C@@H](C(=O)NCC(N)=O)NC(=O)[C@H](Cc3ccccc3)NC(=O)CNC(=O)[C@H](CC(N)=O)NC(=O)[C@@H]3CCCN3C(=O)CNC(=O)[C@@H]3CSSC[C@H](NC(=O)[C@H](CO)NC(=O)[C@H]([C@@H](C)O)NC(=O)[C@@H]4CCCN4C(=O)[C@H](C)NC(=O)[C@H](Cc4c[nH]c5ccccc45)NC(=O)[C@H](CC(=O)O)NC(=O)CNC(=O)[C@H](CCCNC(=N)N)NC(=O)CNC(=O)[C@H](CCC(N)=O)NC(=O)[C@@H]4CCCN4C(=O)[C@@H](NC(=O)CNC(=O)CN4CCN(CC(=O)O)CCN(CC(=O)O)CCN(CC(=O)O)CC4)CSSC[C@H](NC(=O)CNC(=O)[C@H](C)NC1=O)C(=O)N[C@@H](C(C)C)C(=O)N3)C(=O)N[C@@H](CO)C(=O)N[C@@H](CCC(N)=O)C(=O)N[C@@H](CC(=O)O)C(=O)N[C@@H](CO)C(=O)N[C@@H](CC(=O)O)C(=O)N2 [^64Cu-DOTA-2.5D, metal not drawn] ({DOTA}-GCPQGRGDWAPTSCSQDSDCLAGCVCGPNGFCG-NH2; disulfide 2-24, 14-26, 20-32)
Stability in serum [7]: only minimal fragmentation
In vivo metabolic stability in blood, tumor and kidneys [8]: recovered intact
Liver uptake ([9]; 1 to 4 hr post injection, previously observed): 1-2 %ID/g
Kidney uptake ([9]; 1 hr post injection): 8.08 ± 0.67 %ID/g
Kidney uptake ([9]; 4 hr post injection): 2.69 ± 0.48 %ID/g
Kidney uptake ([9]; 24 hr post injection): 1.25 ± 0.11 %ID/g

ECESGPCCRNCKFLKEGTICKRARGDDMDDYCNGKTCDCPRNPHKGPAT (disulfide 2-11, 7-32, 8-37, 20-39 (inferred)) [Echistatin]
Kd [10]: ~0.4 nM

echistatin (from UniProt P17347)
Kd [11]: 0.4 nM
